In the library only some 0.7% were active in any assay of this set; here they are far more common.
procasp3 activ: activators of human procaspase-3 D3A mutant, primary screen, biochemical, absorbance, PC-3 D3A mutant, single concentration; AID 463141, 2010; hit rate 0.11% among 330,000; activation, % at 8.5 µM; recombinant procaspase-3 D3A, Ac-DEVD-pNA absorbance 405 nm;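 active = activation above the mean of all tested compounds plus 3 SD, cut at about 21% in these data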;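 also: 0% = DMSO alone and 100% = DMSO wells spiked with extra 5 µM PC-3 D3A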
Target sequence (P42574 whole entry D9A/D28A/D175A): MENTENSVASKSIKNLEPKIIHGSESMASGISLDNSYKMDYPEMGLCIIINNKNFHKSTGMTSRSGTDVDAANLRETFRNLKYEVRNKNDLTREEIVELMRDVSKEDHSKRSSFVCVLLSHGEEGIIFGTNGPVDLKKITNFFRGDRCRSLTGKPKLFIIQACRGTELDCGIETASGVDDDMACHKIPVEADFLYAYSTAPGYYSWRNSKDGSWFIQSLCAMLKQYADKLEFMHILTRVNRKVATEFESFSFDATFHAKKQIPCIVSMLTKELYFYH
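Assay system – Procaspase-3 D3A mutant · Benchmarks – DMSO low control, extra-enzyme high control · Technique – 405 nm absorbance of p-nitroaniline, reads at 0 and 120 min · Doses – 8.5 µM nominal · Measure – % activation between DMSO and enzyme-spiked controls · Also added – Ac-DEVD-pNA chromogenic peptide substrate · Schedule – 1 h compound preincubation, 2 h substrate hydrolysis at 25 °C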
GAA850 FXN act: FXN promoter activators, primary screen, cell-based, luciferase luminescence, HEK293 lucGAA850. AID 540364, 2011. hit rate 0.56% among 360,000. HEK293 lucGAA850 FXN promoter luciferase reporter, 24 h; percent of 10 µM SAHA response. activation, % at 6 µM;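 active = activation above the average of all compounds screened plus 3 SD, cutoff fixed separately per campaign, cut at about 7.5% in these data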;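 also: 0% = DMSO wells and 100% = 10 µM SAHA wells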
proCasp7 act: procaspase-7 activators, primary screen, counter-screen for procaspase-3 activator project, biochemical, absorbance, HTS, human; Caspase-7 (Homo sapiens), P55210; recombinant procaspase-7, Ac-DEVD-pNA absorbance 405 nm; D23A/D198A/D206A triple mutant, cannot self-cleave; scale: DMSO 0, 5 µM enzyme 100; activation, % at 8.5 µM; hit rate 0.093% among 330,000; AID 463210, 2010;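 active = percent activation above the screen-wide mean plus 3 SD, cut at about 25% in these data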
Target sequence (P55210 whole entry D23A/D198A/D206A): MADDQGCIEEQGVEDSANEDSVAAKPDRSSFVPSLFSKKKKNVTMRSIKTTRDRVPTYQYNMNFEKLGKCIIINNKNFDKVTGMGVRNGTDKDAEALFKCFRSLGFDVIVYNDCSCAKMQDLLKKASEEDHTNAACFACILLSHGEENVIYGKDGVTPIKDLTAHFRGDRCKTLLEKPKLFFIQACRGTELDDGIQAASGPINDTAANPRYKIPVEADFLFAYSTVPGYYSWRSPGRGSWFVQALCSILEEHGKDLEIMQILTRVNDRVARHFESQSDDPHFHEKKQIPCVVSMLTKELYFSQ
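Assay system: Uncleavable procaspase-7 mutant enzyme | Input: 2 µM procaspase-7 mutant as dispensed | Timing: 1 h compound preincubation, 2 h substrate cleavage, 25 °C | Repeats: One well per compound | Control set: DMSO wells as 0%, DMSO with 5 µM added PC-7 as 100% | Technique: Epi-absorbance of released pNA at 405 nm, two timepoints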
PC3 dual counter: procaspase-3 activators, counter-screen for dual procaspase-3/7 activator project, biochemical, absorbance, PC-3 D3A mutant, human; shares compounds with proCasp7 act; recombinant PC-3 D3A, Ac-DEVD-pNA absorbance 405 nm; aspartates 9, 28, 175 changed to alanine; 100% = enzyme control; activation, % at 8.5 µM; 290 tested, under 10 active;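 active = mean percent activation across triplicates above a set limit taken from the earlier primary procaspase-3 screen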;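 also: 0% = DMSO wells and 100% = DMSO wells with 5 µM added PC-3 D3A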
Procasp7 act: activation of procaspase-7 enzyme – biochemical, absorbance, human, dual procaspase-3/-7 activator project, confirmation | AID 493115, 2011 | activation, % at 8.5 µM | recombinant procaspase-7, Ac-DEVD-pNA absorbance 405 nm; D23A/D198A/D206A mutant that cannot self-cleave | shares compounds with proCasp7 act | 290 tested, under 10 active;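 active = mean activation above a set limit carried over from the earlier primary screen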;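 also: 0% = DMSO only and 100% = DMSO with added 5 µM PC-7 enzyme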
GAA30 FXN cntr: GAA30 FXN promoter activators, confirmation, counter-screen for GAA850 frataxin promoter activator project, cell-based, luminescence, HEK293, lucGAA30, triplicate. HEK293 lucGAA30 FXN promoter luciferase, 24 h; DMSO = 0%, 5 µM ipriflavone = 100%. shares compounds with GAA850 FXN act. activation, % at 6 µM. hit rate 66% among 1,900;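 active = mean activation above the mean of solvent-only control wells plus 3 SD, cut at about 22% in these data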;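 also: counterscreen of GAA850 promoter hits where activity marks nonselective or luminescence artifacts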
GAA850 confirm: FXN GAA850 promoter activators in reporter cells, confirmation, cell-based, luminescence, HEK293 lucGAA850, triplicate; shares compounds with GAA850 FXN act; HEK293 lucGAA850 FXN promoter luciferase reporter, 24 h; 100% = activation by SAHA; activation, % at 6 µM; hit rate 86% among 1,900; AID 588351, 2011;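 active = mean activation above a set limit taken from the primary screen, cut at about 8% in these data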;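 also: 0% = DMSO wells and 100% = 10 µM SAHA wells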
* marks the source's active call; other numbers are inactive results; nt = not tested or not shown.

SMILES | procasp3 activ | GAA850 FXN act | proCasp7 act | PC3 dual counter | Procasp7 act | others
Oc1ccc(C2=NN(c3ccccc3)C(c3ccc(F)cc3)C2)cc1 (stereo unspecified) | 20 | 2 | 36* | -30 | -35
Cc1c(O)ccc2c(CN3CCN(CCO)CC3)cc(=O)oc12 | 19 | -1 | 19 | nt | nt
CN(C)S(=O)(=O)Oc1ccsc1C(=O)Nc1cccc(Cl)c1 | -2 | 0 | 7 | nt | nt
Cc1ccc(S(=O)(=O)N(C)C[C@H]2Oc3cc(C#Cc4ccccc4)ccc3S(=O)(=O)N([C@H](C)CO)C[C@@H]2C)cc1 | nt | -2 | nt | nt | nt
CC(C)C[C@@]12C(=O)N(c3cccc(Br)c3)C(=O)N1[C@H](c1ccc(Cl)cc1)[C@@H]1C(=O)N(C3CCCCC3)C(=O)[C@@H]12 | 1 | 3 | 13 | nt | nt
CCc1nc2ccc(C(=O)NCCOc3ccc(OC)cc3)cn2c1N(C)CCCc1ccccc1 | nt | -1 | nt | nt | nt
N#Cc1c(N)n(C2CCCCC2)c2nc3ccccc3nc12 | 13 | 8.1* | 62* | -29 | -36 | GAA30 FXN cntr=4;GAA850 confirm=18*
COc1ccc(Nc2cc3n(c(=O)n2)CCc2cc(OC)c(OC)cc2-3)cc1 | -6 | 1 | -6 | nt | nt
CCN(CC)C(=O)c1sc2nc(-c3ccc(OC)cc3)cn2c1C | -6 | 9.8* | 13 | nt | nt | GAA30 FXN cntr=125*;GAA850 confirm=41*
C=C1CCN([C@@H](C)C(=O)NCc2ccc(OC)cc2)S(=O)(=O)c2ccccc21 | -1 | -1 | 2 | nt | nt
O=c1oc2ccccc2cc1-c1nc2c(s1)CCCC2 | 9 | 0 | 96* | -29 | -36
C=CCOC(=O)C1=C(C)NC(SCC(N)=O)=C(C#N)C1c1ccc(C)cc1 (stereo unspecified) | -3 | -2 | 5 | nt | nt
O=[N+]([O-])c1cc(/C=N/Nc2nc3ccccc3[nH]2)c(O)cc1O | -6 | nt | 5 | nt | nt
COCc1nnc(NC(=O)CCSc2ccccc2)s1 | 1 | 0 | 27* | 4 | 0
O=C(NC(=S)Nc1ccc(N2CCCCC2)cc1)c1ccco1 | 2 | 4 | -16 | nt | nt
Cc1ccc(NC(=O)CSCC(=O)N(CCC(C)C)c2c(N)n(Cc3ccccc3)c(=O)[nH]c2=O)cc1 | nt | -1 | nt | nt | nt
CCOC(=O)N1CCC(N2C(=O)c3ccccc3C2Nc2ccc(S(=O)(=O)N3CCOCC3)cc2)CC1 (stereo unspecified) | 8 | 0 | -4 | nt | nt
CCOc1ccc(NC(=O)c2c(N)n(C)c(=O)[nH]c2=O)cc1 | 2 | 2 | 20 | nt | nt
COC(=O)c1nn(-c2cccc(C(F)(F)F)c2)ccc1=O | -5 | 0 | 9 | nt | nt
CC(C)(C)c1cc(C(=O)NNc2cc(C(F)(F)F)ccc2Cl)n(Cc2ccccc2)n1 | -7 | 2 | -6 | nt | nt
COc1ccc(CCNC(=O)CN2C(=O)NC3(CCCCC3C)C2=O)cc1 (stereo unspecified) | 5 | -1 | 1 | nt | nt
COc1ccc(NC(=O)N(C)C[C@H]2OCc3cnnn3CCCC(=O)N([C@@H](C)CO)C[C@H]2C)cc1 | nt | 0 | nt | nt | nt
COc1ccccc1NC(=O)c1cnc(Nc2ccccc2OC)c2ccccc12 | 17 | 1 | 31* | -30 | -35
O=C(NC(c1ccc(-c2ccccc2)cc1)c1cnccn1)C1CCN(Cc2cccc(C(F)(F)F)c2)CC1 (stereo unspecified) | nt | -2 | nt | nt | nt
CCOc1ccccc1/C=C/C(=O)N1CCN(C(=O)c2ccco2)CC1 | -4 | 1 | -2 | nt | nt
SMILES | procasp3 activ | GAA850 FXN act | proCasp7 act | PC3 dual counter | Procasp7 act | others
Cc1ccccc1N(C(=O)c1snc(C(N)=O)c1N)C(C(=O)NCc1ccccc1)c1ccc(O)cc1 (stereo unspecified) | -98 | -5 | 40* | -28 | -35
CC1(C)Cc2c(c(N3CCOCC3)nc3sc(C(=O)Nc4ccc(Cl)cc4)c(N)c23)CO1 | -13 | -1 | -21 | nt | nt
COc1cc(/C=C/C(=O)Nc2nc3ccc(S(=O)(=O)N(C)C)cc3s2)cc(OC)c1OC | -18 | 1 | 35* | -30 | -35
CCCNC(=O)c1c(N)n(-c2cc(OC)cc(OC)c2)c2nc3ccccc3nc12 | 115* | -3 | 29* | -28 | -36
COc1ccc(-c2cc(-c3ccccc3O)[nH]n2)cc1 | -4 | 5 | 1 | nt | nt
COc1ccc(-c2c(C#N)c(N)nc3c2CCc2ccccc2-3)cc1OC | 34* | nt | 65* | -29 | -35
O=C(O[C@H]1[C@H](Oc2ccccc2COC(=O)C2(O)C=CCCC2=O)O[C@H](CO)[C@@H](O)[C@@H]1O)c1ccccc1 (stereo partly specified) | -2 | nt | -6 | nt | nt
COc1cccc(N(C(=O)c2snc(C(N)=O)c2N)C(C(=O)NCc2ccccc2)c2ccc(O)cc2)c1 (stereo unspecified) | 33* | -3 | 79* | -4 | -11
O=C(COC(=O)c1cccc(S(=O)(=O)N2CCCC2)c1)NCc1ccccc1 | -7 | 3 | -1 | nt | nt
O=C(Nc1nccs1)c1cc2c(s1)-c1ccccc1OC2 | 30* | 3 | 28* | -29 | -35
COc1ccc(C(=O)O/N=C(\N)Cc2ccc([N+](=O)[O-])cc2)c(OC)c1 | 0 | 1 | -2 | nt | nt
CC(C)c1ccc(CN2CCN(C(=O)CSc3nnnn3C3CC3)CC2)cc1 | 7 | -4 | 7 | nt | nt
CC(NCc1ccccc1)c1ccccc1O (stereo unspecified) | 1 | -2 | 28* | 2 | 1
CCOc1ccc(-n2c(SCC(=O)Nc3ccc(OC)cc3)nc3c(c2=O)SCC3)cc1 | 3 | 0 | 68* | 0 | 1
COc1cc(CNc2ccc3[nH]c(=O)[nH]c3c2)ccc1OCc1cccc(C)c1 | -7 | 6 | -12 | nt | nt
O=C(CCN1C(=O)c2ccccc2C1=O)Oc1ccc2ccccc2c1 | -3 | 3 | 8 | nt | nt
CC(=O)N(C(C)=O)N1C(=O)c2cccc3c(N4CCOCC4)ccc(c23)C1=O | -11 | 2 | -5 | nt | nt
C=CCc1c(O)c(CC)cc2c(C)cc(=O)oc12 | 25* | 3 | 28* | -29 | -34
